Where a SMILES comes first, the peptide text is derived from it.
What was measured:
[1] = biological target: T1, recombinant human PEPD (Homo sapiens, UniProt P12955); assay: Inhibition of recombinant PEPD, alanine release assay; assay type: biochemical
T1 sequence (P12955 1-493): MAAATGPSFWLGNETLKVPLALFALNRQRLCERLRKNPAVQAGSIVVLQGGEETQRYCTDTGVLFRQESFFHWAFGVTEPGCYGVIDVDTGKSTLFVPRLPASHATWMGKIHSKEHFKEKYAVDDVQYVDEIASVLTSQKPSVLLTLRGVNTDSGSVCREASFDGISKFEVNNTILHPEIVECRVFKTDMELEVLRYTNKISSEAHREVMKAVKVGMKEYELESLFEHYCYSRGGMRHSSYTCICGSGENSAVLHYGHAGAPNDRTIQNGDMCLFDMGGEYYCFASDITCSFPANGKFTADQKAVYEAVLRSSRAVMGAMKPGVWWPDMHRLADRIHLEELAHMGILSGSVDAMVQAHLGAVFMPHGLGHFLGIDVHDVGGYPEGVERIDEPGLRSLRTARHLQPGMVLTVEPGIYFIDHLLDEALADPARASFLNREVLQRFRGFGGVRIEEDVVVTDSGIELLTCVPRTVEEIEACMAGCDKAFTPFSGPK

[2] = biological target: recombinant XPNPEP1 (Homo sapiens, UniProt Q9NQW7); assay: Inhibition of recombinant XPNPEP1, H-Lys; assay type: biochemical; conditions: for XPNPEP1 inhibition (in words): recombinant XPNPEP1
Chain of recombinant XPNPEP1 (Q9NQW7 whole entry): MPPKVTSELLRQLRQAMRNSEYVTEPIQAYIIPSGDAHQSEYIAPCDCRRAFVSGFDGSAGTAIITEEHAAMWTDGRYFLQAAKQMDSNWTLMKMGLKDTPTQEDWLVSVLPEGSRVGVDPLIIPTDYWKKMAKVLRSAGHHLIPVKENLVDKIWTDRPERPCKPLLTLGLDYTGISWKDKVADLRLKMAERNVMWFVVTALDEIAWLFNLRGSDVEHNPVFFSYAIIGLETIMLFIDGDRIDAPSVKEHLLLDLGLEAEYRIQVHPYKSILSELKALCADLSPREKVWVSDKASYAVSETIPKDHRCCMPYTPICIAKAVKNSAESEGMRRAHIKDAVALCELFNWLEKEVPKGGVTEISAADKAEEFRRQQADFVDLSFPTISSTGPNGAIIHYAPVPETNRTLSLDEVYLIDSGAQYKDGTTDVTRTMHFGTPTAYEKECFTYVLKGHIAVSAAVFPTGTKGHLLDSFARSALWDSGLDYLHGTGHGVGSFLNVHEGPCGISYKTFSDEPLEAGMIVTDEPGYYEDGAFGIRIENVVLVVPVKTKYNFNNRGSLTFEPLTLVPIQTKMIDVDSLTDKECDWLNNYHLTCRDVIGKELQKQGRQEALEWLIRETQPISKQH

[3] = Stability in cell culture supernatants; assay type: in vitro ADME
Summary of the method: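 Test compounds are incubated in conditioned medium collected from MV4;11 cultures for 24 h at 37 °C. Intact compound and the free acid product are then quantified by LC/MS, with species identified by retention time. Values are means ± SEM of three biological replicates.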

[4] = tested on: MV4;11 WT cells; assay: CellTiter-Glo cell viability, WT MV4; assay type: cell-based, human; conditions: CTG, 24 h
[5] = tested on: MV4;11 CASP1^−/− cells; assay: CellTiter-Glo cell viability, CASP1 knockout MV4; assay type: cell-based, human; conditions: for Cell death independent of CASP1 in MV4;11 cells (in words): WT and CASP1^−/− MV4;11, CTG, 24 h
Summary of the method: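 CASP1-knockout MV4;11 cells (generated previously) are grown alongside wild type in RPMI 1640 with 10% FBS at 37 °C in 5% CO2. Cells are plated at 2000 per well in 384-well plates and dosed by pin tool in three-fold dilutions, topping at 100 μM (down to 15.2 nM) or 10 μM (down to 1.5 nM). After 24 h, CellTiter-Glo luminescence is read (2 min shake, 10 min at 25 °C). IC50 values are means ± SEM of three biological replicates.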

[6] = tested on: OCI-AML2 cells; assay: PI uptake in OCI-AML2 cells; assay type: cell-based, human; conditions: 6.25 μM, compared to CQ31
Summary of the method: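 OCI-AML2 cells (2 × 10^4 per well, 384-well, RPMI) are treated with 6.25 μM compound, with PI added at 10 μM final. PI fluorescence (Ex/Em 535/617 nm) is recorded at 37 °C every 5 min over 6 h. Signals are baseline-corrected to DMSO vehicle and normalized to the maximum response. Values are means ± SEM of three biological replicates.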

[7] = tested on: DOX-inducible CARD8 E274R mutant THP-1 cells; assay: CARD8 E274R mutant NT degradation assay in CARD8^−/− THP-1 cells; assay type: cell-based, human; conditions: DOX 100 ng/mL 16 h; VbP 10 μM, CQ31/CQ80 20 μM, VP-OMe 1 mM, MeBs 10 μM; 6 h
Summary of the method: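 Parental CARD8-knockout THP-1 cells carry a stably integrated doxycycline-inducible CARD8 E274R construct. Cells are grown in RPMI 1640 with L-glutamine and 10% FBS at 37 °C in 5% CO2. They are induced with or without DOX (100 ng/mL, 16 h), then exposed to test compounds for 6 h.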

[8] = biological target: CARD8-DPP9 ternary complex in HEK 293T^CASP1+GSDMD cells (Homo sapiens, UniProt Q86TI2); assay: dTAG-based CARD8-DPP9 ternary complex disruption assay; assay type: cell-based; conditions: dTAG-13 500 nM; VbP 10 μM, CQ31 20 μM, CQ80 20 μM, VP-OMe 1 mM; 6 h; LDH release
Chain of CARD8-DPP9 ternary complex in HEK 293T^CASP1+GSDMD cells (Q86TI2 whole entry, one chain of several): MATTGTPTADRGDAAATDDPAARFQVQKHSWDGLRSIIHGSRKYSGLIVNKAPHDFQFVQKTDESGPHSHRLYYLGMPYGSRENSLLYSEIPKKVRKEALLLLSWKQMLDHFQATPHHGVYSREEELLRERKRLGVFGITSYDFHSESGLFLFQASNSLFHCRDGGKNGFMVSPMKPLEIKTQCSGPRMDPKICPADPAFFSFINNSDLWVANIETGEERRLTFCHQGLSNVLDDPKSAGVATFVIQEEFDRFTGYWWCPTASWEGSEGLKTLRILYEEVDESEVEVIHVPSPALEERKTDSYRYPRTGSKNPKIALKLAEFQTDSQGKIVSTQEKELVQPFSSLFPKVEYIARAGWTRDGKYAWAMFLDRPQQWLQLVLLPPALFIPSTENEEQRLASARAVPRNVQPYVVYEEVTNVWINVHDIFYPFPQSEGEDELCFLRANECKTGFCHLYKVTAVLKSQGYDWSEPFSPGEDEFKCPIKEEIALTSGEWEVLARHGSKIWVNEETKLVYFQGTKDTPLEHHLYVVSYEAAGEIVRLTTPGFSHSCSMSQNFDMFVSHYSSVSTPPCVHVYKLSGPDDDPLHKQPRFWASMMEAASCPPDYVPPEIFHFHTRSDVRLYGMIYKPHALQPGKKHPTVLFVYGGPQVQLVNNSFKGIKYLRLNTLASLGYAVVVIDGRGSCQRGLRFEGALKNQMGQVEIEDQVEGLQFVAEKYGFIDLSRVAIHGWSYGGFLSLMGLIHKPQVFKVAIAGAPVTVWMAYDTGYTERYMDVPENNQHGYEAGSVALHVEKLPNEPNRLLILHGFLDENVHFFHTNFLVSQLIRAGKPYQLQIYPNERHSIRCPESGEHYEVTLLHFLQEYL

| SMILES | PEPD inhibition (in words) [1] | Cytotoxicity / activity against MV4;11 cells (in words) [4] | further results |
| --- | --- | --- | --- |
| CC(C)C[C@@H](N)C(O)C(=O)N1CCC[C@H]1C(=O)O (stereo partly drawn) [CQ04, (2S,3R)-3-amino-2-hydroxy-5-methyl-hexanoyl-proline] | more potent than CQ31 | – | XPNPEP1 inhibition (in words) [2]: more potent than CQ31 |
| CC(C)C[C@@H](N)[C@H](O)C(=O)N1CCC[C@H]1C(=O)OC(C)(C)C [CQ34, tert-Butyl ((2S,3R)-3-Amino-2-hydroxy-5-methylhexanoyl)-L-pro-linate] | inhibited PEPD and XPNPEP1 similarly | slightly more toxic | Stability in cell culture supernatants (in words) [3]: considerably more stable than CQ31 or CQ94; Time after which completely hydrolyzed [3]: ≤ 8 h; XPNPEP1 inhibition (in words) [2]: inhibited PEPD and XPNPEP1 similarly |
| COC(=O)[C@@H]1C[C@H](O)CN1C(=O)[C@@H](O)[C@H](N)CC(C)C [CQ39, Methyl (2S,4S)-1-((2S,3R)-3-Amino-2-hydroxy-5-methylhexano-yl)-4-hydroxypyrrolidine-2-carboxylate] | – | completely inactive | – |
| COC(=O)[C@@H]1CCCN1C(=O)[C@@H](O)[C@H](N)Cc1ccccc1 [CQ42, Methyl ((2S,3R)-3-Amino-2-hydroxy-4-phenylbutanoyl)-l-prolinate] | – | almost completely inactive | – |
| COC(=O)[C@@H]1CCCN1C(=O)[C@@H](O)[C@H](N)C12CC3CC(CC(C3)C1)C2 [CQ47, Methyl ((2S,3R)-3-(Adamantan-1-yl)-3-amino-2-hydroxypropanoyl)-l-prolinate] | – | almost completely inactive | – |
| CC(C)C[C@@H](N)[C@H](O)C(=O)N1CCC[C@H]1C(N)=O [CQ49, (S)-1-((2S,3R)-3-Amino-2-hydroxy-5-methylhexanoyl)-pyrrolidine-2-carboxamide] | – | retained similar PEPD/XPNPEP1 inhibition and cytotoxicity as CQ31 | – |
| COC(=O)[C@H](CC(C)C)NC(=O)[C@@H](O)[C@H](N)CC(C)C [CQ52, Methyl ((2S,3R)-3-Amino-2-hydroxy-5-methylhexanoyl)-l-leucinate] | very weak PEPD and XPNPEP1 inhibitors | – | XPNPEP1 inhibition (in words) [2]: very weak PEPD and XPNPEP1 inhibitors; Cell death independent of CASP1 in MV4;11 cells (in words) [5]: triggered CASP1-independent cell death |
| CC(C)C[C@@H](N)[C@H](O)C(=O)N1CCC[C@H]1CNS(C)(=O)=O [CQ53, N-(((S)-1-((2S,3R)-3-Amino-2-hydroxy-5-methylhexanoyl)-pyrrolidin-2-yl)methyl)methanesulfon-amide] | – | completely inactive in cells | – |
| CONC(=O)[C@@H]1CCCN1C(=O)[C@@H](O)[C@H](N)CC(C)C [CQ55, (S)-1-((2S,3R)-3-Amino-2-hydroxy-5-methylhexanoyl)-N-methoxypyrrolidine-2-carboxamide] | – | completely inactive in cells | – |
| COC(=O)[C@@H]1CCCN1C(=O)[C@@H](O)[C@H](N)C1CC1 [CQ62, Methyl ((2S,3R)-3-Amino-3-cyclopropyl-2-hydroxypropanoyl)-l-prolinate] | – | almost completely inactive | – |
| COC(=O)[C@H](Cc1ccccc1)NC(=O)[C@@H](O)[C@H](N)CC(C)C [CQ72, Methyl ((2S,3R)-3-Amino-2-hydroxy-5-methylhexanoyl)-l-phenylalaninate] | very weak PEPD and XPNPEP1 inhibitors | – | XPNPEP1 inhibition (in words) [2]: very weak PEPD and XPNPEP1 inhibitors; Cell death independent of CASP1 in MV4;11 cells (in words) [5]: triggered CASP1-independent cell death |
| COC(=O)[C@@H]1CCCN1C(=O)[C@@H](O)[C@H](N)CCCCO [CQ75] | retained PEPD inhibition | lost cytotoxicity | – |
| CC(C)C[C@@H](N)[C@H](O)C(=O)N1CCCC1 [CQ76, (2S,3R)-3-Amino-2-hydroxy-5-methyl-1-(pyrrolidin-1-yl)hexan-1-one] | – | abrogated all activity | – |
| COC(=O)[C@@H](NC(=O)[C@@H]1CCCN1C(=O)[C@@H](O)[C@H](N)CC(C)C)C(C)C [CQ78, Methyl ((2S,3R)-3-Amino-2-hydroxy-5-methylhexanoyl)-l-prolyl-l-valinate] | – | – | Rate of lytic cell death by PI uptake in OCI-AML2 cells [6]: caused more rapid lytic cell death |
| CC(C)C[C@H](NC(=O)[C@@H]1CCCN1C(=O)[C@@H](O)[C@H](N)CC(C)C)C(=O)O [CQ92] | more potent inhibitor of both PEPD and XPNPEP1 than CQ80 | – | XPNPEP1 inhibition (in words) [2]: more potent inhibitor of both PEPD and XPNPEP1 than CQ80 |
| CC(C)C[C@@H](N)[C@H](O)C(=O)N1CCC[C@H]1C(=O)OC1CCCC1 [CQ94, Cyclopentyl ((2S,3R)-3-Amino-2-hydroxy-5-methylhexanoyl)-L-prolinate] | inhibited PEPD and XPNPEP1 similarly | slightly more toxic | XPNPEP1 inhibition (in words) [2]: inhibited PEPD and XPNPEP1 similarly |
| CC(C)CCNC(=O)[C@@H]1CCCN1C(=O)[C@@H](O)[C@H](N)CC(C)C [CQ95, (S)-1-((2S,3R)-3-Amino-2-hydroxy-5-methylhexanoyl)-N-isopentylpyrrolidine-2-carboxamide] | – | retained similar PEPD/XPNPEP1 inhibition and cytotoxicity as CQ31 | – |
| CC(C)C[C@@H](N)[C@H](O)C(=O)N1CCC[C@H]1c1nnn[nH]1 [CQ99, (2S,3R)-1-((S)-2-(1H-Tetrazol-5-yl)pyrrolidin-1-yl)-3-amino-2-hydroxy-5-methylhexan-1-one] | – | completely inactive in cells | – |
| CC(C)C[C@H](NC(=O)[C@@H]1CCCN1C(=O)[C@@H](O)[C@H](N)CC(C)C)C(=O)NCCc1ccccc1 [CQ116, (S)-1-((2S,3R)-3-Amino-2-hydroxy-5-methylhexanoyl)-N-((S)-4-methyl-1-oxo-1-(phenethylamino)pentan-2-yl)pyrrolidine-2-carboxamide] | – | – | Stability in cell culture supernatants (in words) [3]: completely stable |
| COC(=O)[C@H](CC(C)C)NC(=O)[C@@H](O)[C@H](N)Cc1ccccc1 [MeBs, bestatin methyl ester, reference compound] | – | – | Additional cell death in CARD8 E274R assay (NT degradation) [7]: still induce considerably more cell death; Cell death independent of CASP1 in MV4;11 cells (in words) [5]: CASP1-independent cell death |
| COC(=O)[C@@H]1CCCN1C(=O)[C@@H](N)C(C)C [VP-OMe, reference compound] (H-Val-Pro-OMe) | – | – | Additional cell death in CARD8 E274R assay (NT degradation) [7]: did not cause substantially more death; Pyroptosis after dTAG-13 treatment (ternary complex destabilization) [8]: induce more pyroptosis after dTAG-13 treatment |
| C[C@H](NC(=O)[C@@H]1CCCN1C(=O)[C@@H]1CCCN1C(=O)[C@@H](O)[C@H](N)Cc1ccccc1)C(N)=O [apstatin, reference compound] | – | not cytotoxic at all | IC50 ([2]; read-out: XPNPEP1 IC50 (μM ± SEM), recombinant XPNPEP1, H-Lys(abz)-Pro-Pro-pNA cleavage, means ± SEM of three biological replicates): 18 ± 1.7 µM; IC50 ([5]; read-out: MV4;11 CASP1^−/− IC50, CTG cell viability after 24 h treatment): > 20 µM |
